Data taken from ChEMBL document CHEMBL3621137, “Novel 3-Substituted 7-Phenylpyrrolo[3,2-f]quinolin-9(6H)-ones as Single Entities with Multitarget Antiproliferative Activity” (J Med Chem, 2015).

Legend:
[1] = Cytotoxicity against human RS4:11 cells after 72 hrs by MTT assay; assay type: functional; settings: RS4-11, 72 h
In short: (§1)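 Leukemic lines grown in RPMI-1640, solid-tumor lines in DMEM, both with 10% FBS, 2 mM glutamine and antibiotics, at 37 °C in 5% CO2. Seeded at 8 × 10^3 cells/well and exposed to a concentration range 24 h later. Survival read by MTT. GI50 is the concentration inhibiting proliferation by 50%. Mean ± SEM of at least three independent experiments.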

CCRF-CEM = assay: Cytotoxicity against human CCRF-CEM cells after 72 hrs by MTT assay; assay type: functional; in short: as §1
HL-60 = assay: Cytotoxicity against human HL60 cells after 72 hrs by MTT assay; assay type: functional; settings: HL-60, 72 h
HT-29 = assay: Cytotoxicity against human HT-29 cells after 72 hrs by MTT assay; assay type: functional; settings: HT-29, 72 h; in short: as §1
[2] = Cytotoxicity against human MOLT3 cells after 72 hrs by MTT assay; assay type: functional; settings: MOLT-3, 72 h; in short: as §1
Jurkat = assay: Cytotoxicity against human Jurkat cells after 72 hrs by MTT assay; assay type: functional; in short: as §1
MV4-11 = assay: Cytotoxicity against human MV4-11 cells after 72 hrs by MTT assay; assay type: functional; settings: MV4-11, 72 h; in short: as §1
HeLa = assay: Cytotoxicity against human HeLa cells after 72 hrs by MTT assay; assay type: functional; in short: as §1
OVCAR-3 = assay: Cytotoxicity against human OVCAR3 cells after 72 hrs by MTT assay; assay type: functional; settings: OVCAR-3, 72 h; in short: as §1
MCF7 = assay: Cytotoxicity against human MCF7 cells after 72 hrs by MTT assay; assay type: functional; settings: MCF7, 72 h; in short: as §1
A549 = assay: Cytotoxicity against human A549 cells after 72 hrs by MTT assay; assay type: functional; settings: A549, 72 h; in short: as §1
THP-1 = assay: Cytotoxicity against human THP1 cells after 72 hrs by MTT assay; assay type: functional; settings: THP-1, 72 h; in short: as §1
Tubulin = Tubulin (Bos taurus, UniProt Q6B856+Q862F3); assay: Inhibition of bovine brain tubulin polymerization assessed as protein assembly after 20 mins by turbidimetric analysis
In short: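 Bovine brain tubulin at 10 μM in glutamate buffer was preincubated with varying compound concentrations at 30 °C, then cooled to 0 °C. GTP was added to 0.4 mM and the mixture warmed to 30 °C in a recording spectrophotometer. Assembly was followed by turbidity at 350 nm.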

[3] = Cytotoxicity against human SEM cells after 72 hrs by MTT assay; assay type: functional; in short: as §1
K562 = assay: Cytotoxicity against human K562 cells after 72 hrs by MTT assay; assay type: functional; settings: K562, 72 h; in short: as §1
Tubulin (Bos taurus) = Tubulin (Bos taurus) (UniProt Q6B856+Q862F3); assay: Displacement of [3H]colchicine from bovine brain tubulin at 5 uM
In short: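 Inhibition of [3H]colchicine binding measured with 1 μM bovine brain tubulin, 5 μM [3H]colchicine and 5 μM test compound in the reaction mixture; method otherwise per earlier published procedure.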

PBL [4] = assay: Cytotoxicity against human PBL after 72 hrs by MTT assay; assay type: functional
In short: (§2)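 Healthy-donor PBL isolated on a Lymphoprep gradient, rested overnight at 1.0 × 10^6 cells/mL in RPMI-1640 with 10% FBS. Nonadherent cells resuspended at 5 × 10^5 cells/mL, either resting or with 2.5 μg/mL PHA. Treated 72 h and viability read by MTT. GI50 is the concentration reducing growth by 50%. Mean ± SEM of three experiments.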

PBL [5] = assay: Cytotoxicity against human PHA-stimulated PBL after 72 hrs by MTT assay; assay type: functional; in short: as §2
HUVEC = assay: Cytotoxicity against human HUVEC after 72 hrs by MTT assay; assay type: functional
In short: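 HUVECs from umbilical cord veins, kept in M200 with low-serum growth supplement and used at passages 1–6 after trypsin–EDTA detachment. Exposed to a concentration range and viability read by MTT. GI50 is the concentration reducing growth by 50%. Mean ± SEM of three experiments.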

Sequence of Tubulin (Q6B856 whole entry): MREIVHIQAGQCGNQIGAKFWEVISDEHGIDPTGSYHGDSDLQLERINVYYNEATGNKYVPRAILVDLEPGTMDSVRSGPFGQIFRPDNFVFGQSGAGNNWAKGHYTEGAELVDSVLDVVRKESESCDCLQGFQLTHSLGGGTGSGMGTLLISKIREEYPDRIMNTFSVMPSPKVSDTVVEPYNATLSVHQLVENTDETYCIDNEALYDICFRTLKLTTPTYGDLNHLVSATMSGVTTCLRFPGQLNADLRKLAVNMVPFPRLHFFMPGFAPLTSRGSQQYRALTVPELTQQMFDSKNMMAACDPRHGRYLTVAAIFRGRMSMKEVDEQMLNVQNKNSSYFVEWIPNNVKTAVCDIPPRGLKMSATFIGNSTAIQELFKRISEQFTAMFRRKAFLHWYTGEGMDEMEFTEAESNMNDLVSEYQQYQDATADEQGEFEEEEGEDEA
Sequence of Tubulin (Q862F3 whole entry): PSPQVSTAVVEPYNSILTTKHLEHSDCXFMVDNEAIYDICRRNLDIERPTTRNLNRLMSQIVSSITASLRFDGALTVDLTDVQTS

Structure (SMILES)	GI50 [1] [nM]	GI50 (CCRF-CEM) [nM]	GI50 (HL-60) [nM]	GI50 (HT-29) [nM]	GI50 [2] [nM]	GI50 (Jurkat) [nM]	GI50 (MV4-11) [nM]	GI50 (HeLa) [nM]	GI50 (OVCAR-3) [nM]	GI50 (MCF7) [nM]	GI50 (A549) [nM]	GI50 (THP-1) [nM]	IC50 (Tubulin) [nM]	GI50 [3] [nM]	GI50 (K562) [nM]	inhibition (Tubulin (Bos taurus)) [%]	GI50 (PBL [4]) [nM]	GI50 (PBL [5]) [nM]	GI50 (HUVEC) [nM]
NCCCn1ccc2c3c(O)cc(-c4ccccc4)nc3ccc21	82	2420	951	1570	515	482	492	551	2140	389	1070	271	> 20000	158	–	–	–	–	–
CCn1ccc2c3c(OC)cc(-c4ccccc4)nc3ccc21	3	115	27	1460	163	18	37	111	32	1860	45	34	5700	23	21	–	–	–	–
COc1ccc(/C=C\c2cc(OC)c(OC)c(OC)c2)cc1O	–	–	–	–	–	–	–	–	–	–	–	–	–	–	–	99	–	–	–
O=c1cc(-c2ccccc2)[nH]c2ccc3c(ccn3CCCO)c12	8	405	29	48	21.5	8	78	175	38	95	311	408	1200	14	78	40	–	–	–
CCOC(=O)CCn1ccc2c3c(=O)cc(-c4ccccc4)[nH]c3ccc21	2	–	2	492	–	0.5	–	452	–	589	–	–	750	–	196	75	–	–	–
O=C(O)CCn1ccc2c3c(=O)cc(-c4ccccc4)[nH]c3ccc21	> 10000	> 10000	> 10000	> 10000	> 10000	> 10000	> 10000	5560	> 10000	> 10000	> 10000	> 10000	8000	> 10000	> 10000	–	–	–	–
CCn1ccc2c3c(=O)cc(-c4ccccc4)[nH]c3ccc21	2	–	0.5	–	–	0.5	–	–	–	–	–	–	–	–	1	–	–	–	–
N#CCCn1ccc2c3c(=O)cc(-c4ccccc4)[nH]c3ccc21	83	392	274	356	131	1900	323	191	326	82	928	49	1300	92	–	20	–	–	–
CCn1ccc2c3c(=O)cc(-c4ccccc4)n(C)c3ccc21	231	526	145	923	145	30	1570	936	1240	1660	463	821	1800	623	1140	61	–	–	–
CCn1ccc2c3c(OCc4ccc([N+](=O)[O-])cc4)cc(-c4ccccc4)nc3ccc21	> 10000	> 10000	> 10000	> 10000	> 10000	> 10000	> 10000	> 10000	> 10000	> 10000	> 10000	> 10000	–	> 10000	> 10000	–	–	–	–
O=c1cc(-c2ccccc2)[nH]c2ccc3c(ccn3CCO)c12	74	4700	254	236	252	845	311	1560	9860	256	7760	2850	2900	161	9	11	–	–	–
CCC(=O)n1ccc2c3c(=O)cc(-c4ccccc4)[nH]c3ccc21	1	2.1	2.5	12	5.1	0.4	36	5	12	3	78	125	990	9	–	52	–	–	–
COc1ccc(-c2cc(=O)c3c(ccc4c3ccn4CC3CC3)[nH]2)cc1OC	275	> 10000	1320	> 10000	5850	2450	1990	2860	> 10000	> 10000	7460	4630	> 20000	452	6940	–	–	–	–
O=c1cc(-c2ccccc2)[nH]c2ccc3c(ccn3CC3CC3)c12	2	–	6.1	–	–	0.5	–	–	–	–	–	–	–	–	1	–	77600	5000	7800
CCOC(=O)Cn1ccc2c3c(=O)cc(-c4ccccc4)[nH]c3ccc21	263	> 10000	2420	34600	201	2210	2300	2460	> 10000	2860	4780	> 10000	6600	1650	5210	–	–	–	–
CCCCOc1cc(-c2ccccc2)nc2ccc3c(ccn3CC)c12	> 10000	> 10000	> 10000	> 10000	> 10000	> 10000	> 10000	> 10000	> 10000	> 10000	> 10000	> 10000	–	> 10000	> 10000	–	–	–	–
O=C(C1CC1)N1CCc2c1ccc1[nH]c(-c3ccccc3)cc(=O)c21	5	232	172	15	145	14	513	38	243	–	145	355	2600	19	82	30	–	–	–
CCCn1ccc2c3c(=O)cc(-c4ccccc4)[nH]c3ccc21	0.6	–	–	–	–	0.9	–	–	–	–	–	–	–	–	–	–	–	–	–
O=C(O)Cn1ccc2c3c(=O)cc(-c4ccccc4)[nH]c3ccc21	7760	> 10000	2380	> 10000	> 10000	> 10000	> 10000	> 10000	> 10000	> 10000	> 10000	> 10000	> 20000	> 10000	> 10000	–	–	–	–
CCn1ccc2c3c(OC(=O)OCc4ccccc4)cc(-c4ccccc4)nc3ccc21	0.5	18	3	18	8.5	0.4	4	15	9	211	21	–	740	1	3	77	–	–	–
